# Experimental data published in ChEMBL document CHEMBL2331169, “Search for α3β₂/₃γ2 subtype selective ligands that are stable on human liver microsomes” (Bioorg Med Chem, 2013).
# Calls of active or inactive are those of the source. The calls are words filed in the database; no cut-off is given here.
# Assays:
# [1] = biological target: T1, GABA A receptor alpha-5/beta-3/gamma-2 (Rattus norvegicus) (UniProt P18508+P19969+P63079); assay: Agonist activity at rat GABAA alpha5beta3gamma2 receptor expressed in Xenopus oocytes assessed as stimulation of GABA-induced chloride current at 1 uM incubated 30 secs prior to GABA induction measured after 15 mins by two-electrode voltage clamp assay relative to control; assay type: cell-based; conditions: Oocyte
# How it was run: (§1)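 Rat GABAA β3 and γ2 cDNAs plus α1, α2, α3 or α5 cDNA injected into Xenopus oocytes; follicle layers removed 36 h later. Two-electrode recording with […]-filled electrodes; oocytes perfused with Ringer (90 mM NaCl, 5 mM HEPES pH 7.4, 1 mM MgCl2, KCl, CaCl2) switched to GABA at EC3 with drug (0.1% DMSO final). Mean ± SEM, 3–4 oocytes, ≥2 batches.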
# [2] = biological target: T1, GABA A receptor alpha-5/beta-3/gamma-2 (Rattus norvegicus); assay: Agonist activity at rat GABAA alpha5beta3gamma2 receptor expressed in Xenopus oocytes assessed as stimulation of GABA-induced chloride current at 100 nM incubated 30 secs prior to GABA induction measured after 15 mins by two-electrode voltage clamp assay relative to control; assay type: cell-based; conditions: Oocyte; how it was run: as §1
# [3] = biological target: Gamma-aminobutyric acid receptor subunit alpha-3 (Rattus norvegicus) (UniProt P20236); assay: Agonist activity at rat GABAA alpha3beta3gamma2 receptor expressed in Xenopus oocytes assessed as stimulation of GABA-induced chloride current at 1 uM incubated 30 secs prior to GABA induction measured after 15 mins by two-electrode voltage clamp assay relative to control; assay type: cell-based; conditions: Oocyte; how it was run: as §1
# [4] = biological target: Gamma-aminobutyric acid receptor subunit alpha-3 (Rattus norvegicus) (UniProt P20236); assay: Agonist activity at rat GABAA alpha3beta3gamma2 receptor expressed in Xenopus oocytes assessed as stimulation of GABA-induced chloride current at 100 nM incubated 30 secs prior to GABA induction measured after 15 mins by two-electrode voltage clamp assay relative to control; assay type: cell-based; conditions: Oocyte; how it was run: as §1
# [5] = biological target: T2, GABA A receptor alpha-2/beta-2/gamma-2 (Rattus norvegicus) (UniProt P18508+P23576+P63138); assay: Agonist activity at rat GABAA alpha2beta3gamma2 receptor expressed in Xenopus oocytes assessed as stimulation of GABA-induced chloride current at 1 uM incubated 30 secs prior to GABA induction measured after 15 mins by two-electrode voltage clamp assay relative to control; assay type: cell-based; conditions: Oocyte; how it was run: as §1
# [6] = biological target: T2, GABA A receptor alpha-2/beta-2/gamma-2 (Rattus norvegicus); assay: Agonist activity at rat GABAA alpha2beta3gamma2 receptor expressed in Xenopus oocytes assessed as stimulation of GABA-induced chloride current at 100 nM incubated 30 secs prior to GABA induction measured after 15 mins by two-electrode voltage clamp assay relative to control; assay type: cell-based; conditions: Oocyte; how it was run: as §1
# [7] = biological target: T3, GABA-A receptor; alpha-1/beta-2/gamma-2 (Rattus norvegicus) (UniProt P18508+P62813+P63138); assay: Agonist activity at rat GABAA alpha1beta3gamma2 receptor expressed in Xenopus oocytes assessed as stimulation of GABA-induced chloride current at 1 uM incubated 30 secs prior to GABA induction measured after 15 mins by two-electrode voltage clamp assay relative to control; assay type: cell-based; conditions: Oocyte; how it was run: as §1
# [8] = biological target: T3, GABA-A receptor; alpha-1/beta-2/gamma-2 (Rattus norvegicus); assay: Agonist activity at rat GABAA alpha1beta3gamma2 receptor expressed in Xenopus oocytes assessed as stimulation of GABA-induced chloride current at 100 nM incubated 30 secs prior to GABA induction measured after 15 mins by two-electrode voltage clamp assay relative to control; assay type: cell-based; conditions: Oocyte; how it was run: as §1
# [9] = Metabolic stability in heat inactivated human liver microsomes assessed as compound remaining at 10 uM measured at 60 mins by LC-MS/MS analysis relative to control; assay type: ADME, Microsome; conditions: read-out: Stability
# How it was run: (§2)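 Control incubation with heat-inactivated human liver microsomes (0.5 mg protein/ml) in 100 mM phosphate pH 7.4, 37 °C, sampled at 0 and 60 min. Samples quenched in acetonitrile with internal standard and analysed by LC-MS/MS. Percent remaining is the peak-area ratio relative to 0 min ×100; duplicates.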
# [10] = Metabolic stability in human liver microsomes assessed as compound remaining at 10 uM measured at 60 mins by LC-MS/MS analysis relative to control; assay type: ADME, Microsome; conditions: read-out: Stability
# How it was run: (§3)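 Pooled human liver microsomes (150 donors, 0.5 mg protein/ml) with 2.5 mM NADPH and 3.3 mM MgCl2 in 100 mM phosphate pH 7.4, 0.1% DMSO final, 37 °C, reaction started with microsomes. Aliquots quenched in cold acetonitrile with internal standard; LC-MS/MS in positive-ion ESI MRM mode. Percent remaining is analyte/internal-standard peak-area ratio versus 0 min ×100; duplicates.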
# [11] = Metabolic stability in human liver microsomes assessed as compound remaining at 10 uM measured at 30 mins by LC-MS/MS analysis relative to control; assay type: ADME, Microsome; conditions: read-out: Stability; how it was run: as §3
# [12] = Metabolic stability in human liver microsomes assessed as compound remaining at 10 uM measured at 15 mins by LC-MS/MS analysis relative to control; assay type: ADME, Microsome; conditions: read-out: Stability; how it was run: as §3
# [13] = (§4) Metabolic stability in heat inactivated human liver microsomes assessed as compound remaining at 1 uM measured at 60 mins by LC-MS/MS analysis relative to control; assay type: ADME, Microsome; conditions: heat-inactivated liver microsomes, read-out: Stability; how it was run: as §2
# Liver microsomes [14] = assay: (§5) Metabolic stability in human liver microsomes assessed as compound remaining at 1 uM measured at 60 mins by LC-MS/MS analysis relative to control; assay type: ADME, Microsome; conditions: microsomes, 1 h, 1 µM; how it was run: as §3
# Liver microsomes [15] = assay: (§6) Metabolic stability in human liver microsomes assessed as compound remaining at 1 uM measured at 30 mins by LC-MS/MS analysis relative to control; assay type: ADME, Microsome; conditions: microsomes, 0.5 h, 1 µM; how it was run: as §3
# [16] = Metabolic stability in human liver microsomes assessed as compound remaining at 1 uM measured at 15 mins by LC-MS/MS analysis relative to control; assay type: ADME, Microsome; conditions: read-out: Stability; how it was run: as §3
# [17] = as §5; assay type: ADME, Microsome; conditions: liver microsomes, read-out: Stability; how it was run: as §3
# [18] = as §6; assay type: ADME, Microsome; conditions: liver microsomes, read-out: Stability; how it was run: as §3
# Rattus norvegicus [19] = assay: Sedative activity in rat assessed as reduction of D-amphetamine sulfate-induced locomotion at 10 to 100 mg/kg, ip administered 20 mins prior to testing measured for 90 mins relative to vehicle-treated control; assay type: functional, organism-based
# How it was run: (§7)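 Rats kept ≥10 days on a reversed light/dark cycle. Drug or saline (2 ml/kg) given i.p. 20 min before an open-field arena; spontaneous x–y locomotion recorded 30 min by beam breaks. D-amphetamine sulfate 0.5 mg/kg i.p. then given, and locomotion recorded a further 90 min.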
# Rattus norvegicus [20] = assay: Anxiolytic activity in rat assessed as increase in time spent in lighted area at 10 to 100 mg/kg, ip administered 20 mins prior to testing measured for 30 mins by light/dark cycle test relative to vehicle-treated control; assay type: functional, organism-based
# Liver microsomes [21] = assay: as §4; assay type: ADME, Microsome; conditions: microsomes, 1 h, 1 µM; how it was run: as §2
# Rattus norvegicus [22] = assay: Sedative activity in rat assessed as reduction of D-amphetamine sulfate-induced locomotion at 3 mg/kg, ip administered 20 mins prior to testing measured for 90 mins relative to vehicle-treated control; assay type: functional, organism-based; set-up: dose 3 mg/kg; how it was run: as §7
# Rattus norvegicus [23] = assay: Anxiolytic activity in rat assessed as increase in time spent in lighted area at 3 mg/kg, ip administered 20 mins prior to testing measured for 30 mins by light/dark cycle test relative to vehicle-treated control; assay type: functional, organism-based; set-up: dose 3 mg/kg
# Sequence of Gamma-aminobutyric acid receptor subunit alpha-3 (Rattus norvegicus) (P20236 whole entry): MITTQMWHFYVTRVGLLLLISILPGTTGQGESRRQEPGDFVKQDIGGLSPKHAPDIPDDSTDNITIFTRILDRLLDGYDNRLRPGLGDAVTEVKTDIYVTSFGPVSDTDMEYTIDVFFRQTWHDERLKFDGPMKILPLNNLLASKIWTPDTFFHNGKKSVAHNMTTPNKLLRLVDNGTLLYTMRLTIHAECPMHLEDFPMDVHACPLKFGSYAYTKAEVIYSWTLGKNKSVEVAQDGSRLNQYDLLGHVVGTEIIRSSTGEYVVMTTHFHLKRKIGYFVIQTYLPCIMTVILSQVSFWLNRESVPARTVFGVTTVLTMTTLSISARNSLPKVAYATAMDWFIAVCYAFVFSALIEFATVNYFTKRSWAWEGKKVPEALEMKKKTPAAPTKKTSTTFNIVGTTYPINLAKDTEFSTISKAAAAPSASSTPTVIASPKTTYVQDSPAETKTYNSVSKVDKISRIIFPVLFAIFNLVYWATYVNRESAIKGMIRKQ
Compound,Activity [1],Activity [2],Activity [3],Activity [4],Activity [5],Activity [6],Activity [7],Activity [8],"remaining at 1 h, 10 µM [9]","remaining at 1 h, 10 µM [10]","remaining at 0.5 h, 10 µM [11]","remaining at 0.25 h, 10 µM [12]","remaining at 1 h, 1 µM [13]","remaining at 0.25 h, 1 µM [16]","remaining at 1 h, 1 µM [17]","remaining at 0.5 h, 1 µM [18]",further results
C#Cc1ccc2c(c1)C(c1ccccn1)=NCc1c(C(=O)NC)ncn1-2,182%,122%,376%,163%,226%,140%,171%,117%,110%,110%,106%,104%,110%,109%,–,–,Stability (Liver microsomes [14]): 136.4%; Stability (Liver microsomes [15]): 126%
C#Cc1ccc2c(c1)C(c1ccccn1)=NCc1c(C(=O)O)ncn1-2,–,–,–,–,–,–,–,–,88.3%,85.9%,86.1%,91.4%,97%,102%,110%,105%,–
C#Cc1ccc2c(c1)C(c1ccccc1)=NCc1c(-c3nc(C(C)C)no3)ncn1-2,291%,175%,381%,195%,281%,160%,150%,107%,119%,96.6%,108%,109%,–,100%,90.8%,110%,Activity (Rattus norvegicus [19]): inactive; Activity (Rattus norvegicus [20]): Active; Stability (Liver microsomes [21]): 137.5%
C#Cc1ccc2c(c1)C(c1ccccn1)=NCc1c(-c3nc(C(C)C)no3)ncn1-2,252%,130%,375%,143%,236%,139%,178%,117%,91.7%,95.1%,99.3%,106%,113%,97.8%,89.5%,98.7%,–
C#Cc1ccc2c(c1)C(c1ccccc1F)=NCc1c(C(=O)OCC)ncn1-2,–,–,–,–,–,–,–,–,110%,0.6%,3.6%,20%,102%,13.5%,0.3%,2.2%,–
C#Cc1ccc2c(c1)C(c1ccccc1F)=NCc1c(-c3nc(C(C)C)no3)ncn1-2,331%,239%,460%,226%,225%,154%,234%,140%,–,–,–,–,–,–,–,–,–
C#Cc1ccc2c(c1)C(c1ccccc1F)=NCc1c(C(=O)NC)ncn1-2,361%,326%,485%,349%,287%,241%,201%,152%,108%,103%,103%,96.8%,116%,97.3%,92.3%,95.9%,–
C#Cc1ccc2c(c1)C(c1ccccn1)=NCc1c(C(=O)OCC)ncn1-2,–,–,–,–,–,–,–,–,95.4%,76.1%,90.4%,103%,93.8%,106%,80.2%,95.6%,–
C#Cc1ccc2c(c1)C(c1ccccc1)=NCc1c(C(=O)NC)ncn1-2,307%,257%,831%,412%,287%,211%,192%,132%,114%,82.8%,104%,107%,114%,87.3%,5.2%,37.5%,–
C#Cc1ccc2c(c1)C(c1ccccc1)=NCc1c(C(=O)OCC)ncn1-2,–,–,–,–,–,–,–,–,102%,1.7%,13.9%,47.6%,107%,41.4%,1.5%,11.2%,–
C#Cc1ccc2c(c1)C(c1ccccc1)=NCc1c(C(=O)O)ncn1-2,–,–,–,–,–,–,–,–,97.2%,94.8%,94.8%,95.3%,106%,108%,111%,110%,–
CN1C(=O)CN=C(c2ccccc2)c2cc(Cl)ccc21,–,–,–,–,–,–,–,–,–,–,–,–,–,–,–,–,Activity (Rattus norvegicus [22]): Active; Activity (Rattus norvegicus [23]): Active
